In brackets after ≈: the same amount, converted by molar mass.

The values that follow come from ChEMBL document CHEMBL1687811, “Outbreak of meropenem-resistant Serratia marcescens comediated by chromosomal AmpC beta-lactamase overproduction and outer membrane protein loss” (2010).

Assay [1] relates to Serratia marcescens. Briefly: Antimicrobial activity against beta-lactamase AmpC producing meropenem-resistant Serratia marcescens by agar dilution method. It is filed as functional. The procedure, abridged: (§1)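 MICs by agar dilution following CLSI guidelines, with E. coli ATCC 25922 and P. aeruginosa ATCC 27853 as MIC reference strains. Where added, clavulanic acid served as the ESBL inhibitor and phenyl-arginine-β-naphthylamide as the efflux-pump inhibitor, each incorporated into the susceptibility test.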

In assay [2] the test system is Serratia marcescens. Put plainly: Antimicrobial activity against Serratia marcescens ATCC 8100 by agar dilution method. Type of assay: functional. The procedure, abridged:
(§2)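 MICs by agar dilution following CLSI guidelines, with E. coli ATCC 25922 and P. aeruginosa ATCC 27853 as MIC reference strains. Where an inhibitor was added, boronic acid or cloxacillin served as the AmpC inhibitor.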
Background: Agar dilution tests growth on a series of plates holding different concentrations.

For assay [3], the system named is Escherichia coli. Briefly: Antimicrobial activity against azide-resistant Escherichia coli J53 by agar dilution method.
Assay [4] deals with Serratia marcescens. Put plainly: Antimicrobial activity against beta-lactamase ompC intact/ompF deficient Serratia marcescens isolate YMC0570 by agar dilution method. Type of assay: functional. In a few lines: as §1
The test system of assay [5] is Serratia marcescens. Put plainly: Antimicrobial activity against beta-lactamase ompC intact/ompF deficient Serratia marcescens isolate YMC0547 by agar dilution method. It is filed as functional. The procedure, abridged:
as §1

Assay [6] concerns Serratia marcescens. Put plainly: Antimicrobial activity against Serratia marcescens ATCC 8100 by agar dilution method in presence of 300 ug/ml of boronic acid. It is filed as functional. The procedure, abridged:
as §2

Assay [7] has as its system Escherichia coli. Put plainly: Antimicrobial activity against azide-resistant Escherichia coli J53 by agar dilution method in presence 4 ug/ml of clavulanic acid. It is filed as functional. In a few lines:
as §1

Assay [8] relates to Serratia marcescens. Briefly: Antimicrobial activity against beta-lactamase ompC intact/ompF deficient Serratia marcescens isolate YMC0566 by agar dilution method. It is filed as functional. The procedure, abridged:
as §1

Assay [9] has as its system Serratia marcescens. Put plainly: Antimicrobial activity against beta-lactamase ompC intact/ompF deficient Serratia marcescens isolate YMC0579 by agar dilution method. Type of assay: functional. The procedure, abridged:
as §1

The subject of assay [10] is Serratia marcescens. Briefly: Antimicrobial activity against beta-lactamase ompC intact/ompF deficient Serratia marcescens isolate YMC0582 by agar dilution method. Type of assay: functional. The procedure, abridged:
as §1

The test system of assay [11] is Serratia marcescens. Put plainly: Antimicrobial activity against beta-lactamase ompC intact/ompF deficient Serratia marcescens isolate YMC0564 by agar dilution method. Type of assay: functional. The procedure, abridged: as §1
Assay [12] deals with Serratia marcescens. Briefly: Antimicrobial activity against beta-lactamase ompC intact/ompF deficient Serratia marcescens isolate YMC0584 by agar dilution method. It is filed as functional. In a few lines: as §1
For assay [13], the system named is Serratia marcescens. Put plainly: Antimicrobial activity against beta-lactamase ompC/ompF deficient Serratia marcescens ATCC 8100 by agar dilution method. Type of assay: functional.
Assay [14] relates to Serratia marcescens. Put plainly: Antimicrobial activity against Serratia marcescens ATCC 8100 by agar dilution method in presence of 20 ug/ml of phenyl-arginine-beta-naphthylamide. It is filed as functional. In a few lines:
as §1

Assay [15] deals with Serratia marcescens. Put plainly: Antimicrobial activity against beta-lactamase AmpC producing meropenem-resistant Serratia marcescens by agar dilution method in presence of 4 ug/ml of clavulanic acid. Type of assay: functional. In a few lines: as §1
Assay [16] deals with Serratia marcescens. Put plainly: Antimicrobial activity against beta-lactamase ompC intact/ompF deficient Serratia marcescens isolate YMC0583 by agar dilution method. It is filed as functional. The procedure, abridged:
as §1

In assay [17] the test system is Serratia marcescens. Put plainly: Antimicrobial activity against Serratia marcescens ATCC 8100 by agar dilution method in presence of 250 ug/ml of cloxacillin. Type of assay: functional. In a few lines: as §2
The test system of assay [18] is Serratia marcescens. Briefly: Antimicrobial activity against beta-lactamase ompC intact/ompF deficient Serratia marcescens isolate YMC0573 by agar dilution method. Type of assay: functional. In a few lines: as §1
For assay [19], the system named is Serratia marcescens. Briefly: Antimicrobial activity against Serratia marcescens ATCC 8100 by agar dilution method in presence of 4 ug/ml of clavulanic acid. It is filed as functional. In a few lines:
as §1

The term MIC denotes the least concentration at which growth counts as inhibited. With `C[C@H]1[C@H](NC(=O)/C(=N\OC(C)(C)C(=O)O)c2csc(N)n2)C(=O)N1S(=O)(=O)O` [AZTREONAM], the MIC against Serratia marcescens [1] came out at 8 µg/mL (≈ 18.4 µM); in the assay on Serratia marcescens [2] it was 64 µg/mL (≈ 147 µM).

On to `CO/N=C(\C(=O)N[C@@H]1C(=O)N2C(C(=O)O)=C(COC(C)=O)CS[C@H]12)c1csc(N)n1` [CEFOTAXIME], for which the MIC against Serratia marcescens [1] was 32 µg/mL (≈ 70.3 µM); against Escherichia coli [3], at most 0.12 µg/mL; in the assay on Serratia marcescens [2] it was above 256 µg/mL.

For `CO[C@@]1(NC(=O)Cc2cccs2)C(=O)N2C(C(=O)O)=C(COC(N)=O)CS[C@@H]21` [CEFOXITIN], the MIC with Serratia marcescens [1] is 4 µg/mL (≈ 9.36 µM); against Escherichia coli [3], 4 µg/mL (≈ 9.36 µM); with Serratia marcescens [2], above 256 µg/mL.

In the case of `CC(C)(O/N=C(\C(=O)N[C@@H]1C(=O)N2C(C(=O)[O-])=C(C[n+]3ccccc3)CS[C@H]12)c1csc(N)n1)C(=O)O` [CEFTAZIDIME], the figures for the MIC against Serratia marcescens [1], in the assay on Escherichia coli [3] and against Serratia marcescens [2] were 2 µg/mL (≈ 3.66 µM), 0.25 µg/mL (≈ 0.457 µM) and 128 µg/mL (≈ 234 µM), respectively.

As for `O=C(O)c1cn(C2CC2)c2cc(N3CCNCC3)c(F)cc2c1=O` [CIPROFLOXACIN], the results for the MIC against Serratia marcescens [1] and against Serratia marcescens [2] were at most 0.12 µg/mL and 8 µg/mL (≈ 24.1 µM), respectively.

As to `C[C@@H](O)[C@H]1C(=O)N2C(C(=O)O)=C(SCCNC=N)C[C@H]12` [IMIPENEM ANHYDROUS], the MIC against Serratia marcescens [4] was 4 µg/mL (≈ 13.4 µM); against Serratia marcescens [5], 8 µg/mL (≈ 26.7 µM); in the assay on Serratia marcescens [6], 0.5 µg/mL; in the assay with Escherichia coli [7], 0.12 µg/mL; against Serratia marcescens [8], 4 µg/mL (≈ 13.4 µM); against Serratia marcescens [9] it was 4 µg/mL (≈ 13.4 µM). Besides, the MIC was 4 µg/mL (≈ 13.4 µM) in the assay on Serratia marcescens [10]; 4 µg/mL (≈ 13.4 µM) against Serratia marcescens [11]; 8 µg/mL (≈ 26.7 µM) in the assay on Serratia marcescens [12]; 0.02 µg/mL (≈ 0.0668 µM) in the assay with Serratia marcescens [13]; 4 µg/mL in the assay with Serratia marcescens [14]; 0.06 µg/mL with Serratia marcescens [15]. Further, the MIC in the assay on Serratia marcescens [16] stood at 4 µg/mL (≈ 13.4 µM); in the assay on Serratia marcescens [17], 0.094 µg/mL; against Serratia marcescens [1], 0.12 µg/mL (≈ 0.401 µM); in the assay on Serratia marcescens [18], 4 µg/mL (≈ 13.4 µM); in the assay on Serratia marcescens [19], 4 µg/mL; in the assay on Serratia marcescens [2] it was 4 µg/mL (≈ 13.4 µM).

In the case of `C[C@@H](O)[C@H]1C(=O)N2C(C(=O)O)=C(S[C@@H]3CN[C@H](C(=O)N(C)C)C3)[C@H](C)[C@H]12` [MEROPENEM], the MIC was determined as 16 µg/mL (≈ 41.7 µM) in the assay on Serratia marcescens [4]; 32 µg/mL (≈ 83.4 µM) in the assay with Serratia marcescens [5]; 1 µg/mL in the assay with Serratia marcescens [6]; 0.015 µg/mL with Escherichia coli [7]; 16 µg/mL (≈ 41.7 µM) in the assay with Serratia marcescens [8]; 16 µg/mL (≈ 41.7 µM) in the assay with Serratia marcescens [9]. The minimum inhibitory concentration (MIC) against Serratia marcescens [10] was 16 µg/mL (≈ 41.7 µM); in the assay with Serratia marcescens [11], 16 µg/mL (≈ 41.7 µM); against Serratia marcescens [12], 16 µg/mL (≈ 41.7 µM); against Serratia marcescens [13], 0.25 µg/mL (≈ 0.652 µM); with Serratia marcescens [14] it was 8 µg/mL; with Serratia marcescens [15], 0.015 µg/mL. Moreover, the MIC was determined as 16 µg/mL (≈ 41.7 µM) against Serratia marcescens [16]; 0.008 µg/mL in the assay on Serratia marcescens [17]; 0.015 µg/mL (≈ 0.0391 µM) in the assay on Serratia marcescens [1]; 16 µg/mL (≈ 41.7 µM) against Serratia marcescens [18]; 0.03 µg/mL (≈ 0.0782 µM) against Escherichia coli [3]; 16 µg/mL with Serratia marcescens [19]. Also, the MIC against Serratia marcescens [2] was 16 µg/mL (≈ 41.7 µM).

Turning to `CCN1CCN(C(=O)N[C@@H](C(=O)N[C@@H]2C(=O)N3[C@@H]2SC(C)(C)[C@@H]3C(=O)O)c2ccccc2)C(=O)C1=O` [PIPERACILLIN], the MIC with Serratia marcescens [1] was above 256 µg/mL; in the assay with Escherichia coli [3] it was 1 µg/mL (≈ 1.93 µM); in the assay with Serratia marcescens [2] it was above 256 µg/mL.

Consider GENTAMICIN, for which the MIC was 32 µg/mL with Serratia marcescens [1] and above 256 µg/mL in the assay with Serratia marcescens [2].
